In general, IC50 refers to the concentration that inhibits the measured activity by half. Low values mean greater potency, high ones weaker potency.

*1 amine or outer side, *2 acyl side, *3 side chain or, on linkers, in order; H or OH if unused. Where a SMILES comes first, the peptide text is derived from it. Side-chain parts run from the residue outwards. [ ]: non-standard residue; d: D form. The star is where a group is joined. NMeF = CN[C@@H](Cc1ccccc1)C(=O)O; CO = O=C([*:1])[*:2]; OAll = C=CCO*

The target in one assay is Chitinase A (Serratia marcescens, UniProt P07254). Kind of assay: Displacement of 4-methylumbelliferydiacetyl-chitobiose from Serratia marcescens ChiA. The procedure, abridged:
(§1)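 Crude S. marcescens chitinase diluted in 0.1 M phosphate pH 7.0 (ChiA x10, ChiB x40, ChiC1 x4) was mixed with inhibitor in MeOH, buffer and 80 μM (solution added) 4-MU-(GlcNAc)2, then incubated 5 min. Fluorescence (ex 355/em 460 nm) was read every 60 s. The 4-methylumbelliferone production rate was corrected for each inhibitor's quenching using inhibitor plus 4MU mixtures. IC50 came from sigmoidal dose-response fits.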

For a further assay, the target named is T1, Chitinase B (Serratia marcescens, UniProt P11797).
T1 sequence (P11797 whole entry): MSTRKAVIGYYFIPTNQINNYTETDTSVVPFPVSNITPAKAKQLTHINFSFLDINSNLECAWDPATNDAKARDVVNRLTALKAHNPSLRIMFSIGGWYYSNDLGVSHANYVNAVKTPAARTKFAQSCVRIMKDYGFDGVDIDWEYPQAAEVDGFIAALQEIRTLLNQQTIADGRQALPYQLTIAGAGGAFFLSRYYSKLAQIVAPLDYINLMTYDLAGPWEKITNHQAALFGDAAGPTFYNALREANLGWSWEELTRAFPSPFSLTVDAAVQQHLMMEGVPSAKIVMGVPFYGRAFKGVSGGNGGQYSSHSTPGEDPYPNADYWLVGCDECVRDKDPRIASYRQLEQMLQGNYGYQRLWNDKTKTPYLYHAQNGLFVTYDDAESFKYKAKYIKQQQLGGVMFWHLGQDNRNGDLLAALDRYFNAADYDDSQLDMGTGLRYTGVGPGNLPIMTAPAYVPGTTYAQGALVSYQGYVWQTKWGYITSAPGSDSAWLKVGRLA
Kind of assay: Displacement of 4-methylumbelliferydiacetyl-chitobiose from Serratia marcescens ChiB. An outline of the steps: as §1

Another assay concerns the target T2, Chitinase C1 (Serratia marcescens, UniProt Q700B8).
T2 sequence (Q700B8 whole entry): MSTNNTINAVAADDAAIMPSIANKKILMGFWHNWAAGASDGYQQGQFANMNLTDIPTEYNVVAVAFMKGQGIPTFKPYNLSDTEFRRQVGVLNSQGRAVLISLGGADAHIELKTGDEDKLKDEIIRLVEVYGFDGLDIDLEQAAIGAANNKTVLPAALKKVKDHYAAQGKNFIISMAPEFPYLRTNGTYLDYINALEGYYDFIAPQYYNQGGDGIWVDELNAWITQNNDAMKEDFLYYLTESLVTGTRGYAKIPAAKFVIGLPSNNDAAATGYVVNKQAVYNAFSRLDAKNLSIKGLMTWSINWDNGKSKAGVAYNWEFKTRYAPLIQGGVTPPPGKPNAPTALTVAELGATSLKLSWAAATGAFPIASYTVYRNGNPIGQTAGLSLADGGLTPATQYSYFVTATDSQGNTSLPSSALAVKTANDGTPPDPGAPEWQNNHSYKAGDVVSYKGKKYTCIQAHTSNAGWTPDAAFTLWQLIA
Description: Displacement of 4-methylumbelliferydiacetyl-chitobiose from Serratia marcescens ChiC. An outline of the steps:
as §1

Chitinase A, sequence (P07254 whole entry): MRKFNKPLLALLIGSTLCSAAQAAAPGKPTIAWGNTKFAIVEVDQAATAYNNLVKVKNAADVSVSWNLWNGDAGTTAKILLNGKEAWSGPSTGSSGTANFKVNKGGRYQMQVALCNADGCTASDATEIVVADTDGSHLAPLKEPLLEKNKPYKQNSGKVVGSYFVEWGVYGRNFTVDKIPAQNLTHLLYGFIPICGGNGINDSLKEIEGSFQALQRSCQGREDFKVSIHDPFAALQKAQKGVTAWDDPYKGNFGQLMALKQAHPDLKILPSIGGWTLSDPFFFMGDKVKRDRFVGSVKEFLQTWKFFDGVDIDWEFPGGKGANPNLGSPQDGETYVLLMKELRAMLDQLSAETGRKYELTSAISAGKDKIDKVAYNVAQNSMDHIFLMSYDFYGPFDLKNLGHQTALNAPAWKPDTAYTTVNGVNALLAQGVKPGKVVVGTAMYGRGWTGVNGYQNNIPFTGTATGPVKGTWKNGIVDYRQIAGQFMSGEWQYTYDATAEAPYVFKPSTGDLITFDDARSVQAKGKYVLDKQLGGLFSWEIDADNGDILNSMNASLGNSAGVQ

As for `CNC(=O)NC(=N)NCCC[C@H](NC(C)=O)C(=O)O`, the IC50 on Chitinase A was 31 µM; on Chitinase B, 260 µM; on Chitinase C1, greater than 30 µM.

Turning to `CNC(=O)NC(=N)NCCC[C@H](NC(=O)[C@@H](C)NC(=O)[C@H](CC(=O)O)NC(C)=O)C(=O)N(C)[C@@H](Cc1ccccc1)C(=O)O`, the IC50 is 8.4 µM at Chitinase A, 30 µM on Chitinase B and greater than 30 µM at Chitinase C1.

As to `C=CCOC(=O)C[C@H](NC(=O)[C@H](Cc1ccccc1)N(C)C(=O)[C@H](CCCN=C(N)NC(=O)NC)NC(=O)[C@@H](C)NC(=O)[C@H](CC(=O)O)NC(C)=O)C(=O)O`, the IC50 at Chitinase A is 1.1 µM; at Chitinase B, 1 µM; at Chitinase C1, greater than 30 µM.

Consider `CNC(=O)NC(N)=NCCC[C@H](NC(=O)[C@@H](C)NC(C)=O)C(=O)O`, for which the IC50 on Chitinase A is 6.6 µM; at Chitinase B, 64 µM; on Chitinase C1 it was greater than 30 µM.

Consider `CNC(=O)NC(N)=NCCC[C@H](NC(=O)[C@@H](C)NC(=O)[C@H](CC(=O)O)NC(C)=O)C(=O)O`, for which the IC50 on Chitinase A was 32 µM; at Chitinase B, 110 µM; on Chitinase C1, greater than 30 µM.

Turning to `CNC(=O)NC(=N)NCCC[C@H](NC(C)=O)C(=O)N(C)[C@@H](Cc1ccccc1)C(=O)O`, the IC50 at Chitinase A was 0.75 µM; at Chitinase B, 3.7 µM; at Chitinase C1 it was greater than 30 µM.

For the compound `C=CCOC(=O)C[C@H](NC(=O)[C@H](Cc1ccccc1)N(C)C(=O)[C@H](CCCNC(=N)NC(=O)NC)NC(=O)[C@@H](C)NC(C)=O)C(=O)O`, the IC50 on Chitinase A was 0.025 µM; at Chitinase B it was 0.091 µM; at Chitinase C1, greater than 30 µM.

As to `CNC(=O)NC(=N)NCCC[C@H](NC(=O)[C@@H](C)NC(C)=O)C(=O)N(C)[C@@H](Cc1ccccc1)C(=O)O`, the IC50 on Chitinase A was 0.09 µM; on Chitinase B, 2.7 µM; at Chitinase C1 it was greater than 30 µM.

Regarding `C=CCOC(=O)C[C@H](NC(=O)[C@H](Cc1ccccc1)N(C)C(=O)[C@H](CCCNC(=N)NC(=O)NC)NC(C)=O)C(=O)O` (Ac-Arg([CO-NHMe])-[NMeF]-Asp(OAll)-OH), the IC50 on Chitinase A was 0.14 µM; at Chitinase B it was 0.13 µM; on Chitinase C1, greater than 30 µM.

For `CNC(=O)NC(=N)NCCC[C@@H]1NC(=O)[C@@H](C)NC(=O)C[C@@H](C(=O)O)NC(=O)C[C@@H](C(=O)O)NC(=O)[C@H](Cc2ccccc2)N(C)C1=O` [ARGIFIN], the results for the IC50 at Chitinase A, at Chitinase B and at Chitinase C1 were 0.025 µM, 6.4 µM and greater than 30 µM, respectively.

The values are drawn from ChEMBL document CHEMBL1153397, “Argifin; efficient solid phase total synthesis and evaluation of analogues of acyclic peptide” (Bioorg Med Chem, 2009).
